Most compounds without a hit are left out; they make up all but 3.8% or so of the library.
Kir21 inh – blocks the mouse Kir2.1 inward-rectifier potassium channel. P35561. HEK293-Kir2.1, FluxOR thallium flux fluorescence; active compounds read low. B-score at 10 µM. 310,000 tested, 0.85% active;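 active means fluorescence ratio B-score at or below minus 3 SD of library scores, with starting-brightness B-score within 2 SD, cut at about -4.2 in these data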;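 further: channel flux triggered by added potassium and thallium sulfate stimulus; B-score of peak minus minimum fluorescence over baseline after thallium stimulus; more negative B-score means stronger Kir2.1 block with less thallium influx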
KCNQ1 pot – potentiators or activators of human KCNQ1 potassium channel; P51787; CHO-K1 KCNQ1, thallium flux FluxOR fluorescence; active compounds read high; B-score at 10 µM; 310,000 tested, 0.35% active; AID 2648;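 active means fluorescence ratio B-score, a plate-corrected score, at least three library SD, with initial intensity B-score within 5 SD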
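Schedule – 37 °C overnight plating, 90-min dark dye load, 20-min compound pretreatment · System – stable KCNQ1 CHO-K1 line · Probe or stimulus – thallium- and potassium-containing depolarizing buffer · Measured by – kinetic FluxOR fluorescence, 10 s baseline plus 110 s post-stimulus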
KCNK9 block – inhibitors of human KCNK9 two-pore domain potassium channel; 310,000 tested, 1.2% active; HEK293 KCNK9, FluxOR thallium flux fluorescence; active compounds read low; Q9NPC2; B-score at 10 µM;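 active means ratio B-score over 3 SD below the library mean, with starting fluorescence within 5 SD of its mean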;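 further: negative B-score means less thallium flux so channel inhibition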
Target sequence (Q9NPC2 whole entry, looked up, the tested form may be a part): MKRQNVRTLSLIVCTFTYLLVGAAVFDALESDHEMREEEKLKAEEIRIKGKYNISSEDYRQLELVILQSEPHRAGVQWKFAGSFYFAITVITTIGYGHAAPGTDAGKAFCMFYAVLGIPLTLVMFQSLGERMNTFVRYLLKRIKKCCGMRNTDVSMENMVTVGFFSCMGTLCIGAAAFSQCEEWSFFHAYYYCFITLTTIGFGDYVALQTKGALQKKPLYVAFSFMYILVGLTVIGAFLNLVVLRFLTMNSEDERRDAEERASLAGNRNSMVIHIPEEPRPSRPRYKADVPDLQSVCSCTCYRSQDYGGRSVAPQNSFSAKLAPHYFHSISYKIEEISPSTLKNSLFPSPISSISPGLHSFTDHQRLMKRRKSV
KCNK3 block – human KCNK3 channel inhibition, primary screen | O14649 | CHO-KCNK3 thallium flux, FluxOR fluorescence; active compounds read low | B-score at 10 µM | 340,000 tested, 0.84% active;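 active means B-score under library mean minus 4 SD, starting fluorescence ratio at most library mean plus 5 SD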;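 further: more negative B-score means stronger inhibition of thallium flux through KCNK3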
KCNQ1 inh – blocks the human KCNQ1 potassium channel; CHO-K1 KCNQ1, FluxOR thallium flux fluorescence; active compounds read high; B-score at 10 µM; AID 2642; P51787; 310,000 tested, 1.3% active;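 active means compounds whose thallium flux B-score, printed positive for inhibition, exceeds three library SD while starting fluorescence stays within three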;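 further: channel opened by potassium depolarization with thallium stimulus after 20 min compound exposure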
hERG rescue – compounds protecting human hERG from proarrhythmic drug block; 310,000 tested, 0.51% active; CHO-hERG, FluxOR thallium flux, dofetilide IC70 present; activation (rescue from dofetilide block), less the hit threshold, % at 10 µM;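 active means activation above the mean of controls blocked by dofetilide plus 5 SD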;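 further: thallium influx through hERG after potassium depolarization seen as dye fluorescence rise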
* = called active by the depositor.

O=C(CSCc1ccc(Cl)cc1)Nc1ccccc1O was read as Kir21 inh 0.11, KCNQ1 pot inactive, KCNK9 block inactive, KCNK3 block inactive, KCNQ1 inh inactive and hERG rescue -8.
For COC(C(=O)N/N=C(\C)c1ccc(O)cc1)c1ccccc1 (centres undefined) the results were Kir21 inh 0.36, KCNQ1 pot inactive, KCNK9 block inactive, KCNK3 block inactive, KCNQ1 inh inactive and hERG rescue 5.1*.
Screening COc1ccccc1-c1cc(-c2ccccc2)nc(SCC(=O)O)c1C#N returned Kir21 inh 0.05, KCNQ1 pot inactive, KCNK9 block inactive, KCNK3 block inactive, KCNQ1 inh inactive and hERG rescue -15.
CC(C)Cn1c(N)c(C(=O)COC(=O)c2c(O)c(Cl)cc(Cl)c2Cl)c(=O)n(C)c1=O was read as KCNK3 block -10*.
`O=C(NC(=S)Nc1cc(C(F)(F)F)ccc1Cl)c1ccccc1` gave Kir21 inh 1.3, KCNQ1 pot inactive, KCNK9 block inactive, KCNK3 block inactive, KCNQ1 inh inactive and hERG rescue 4.7*.
Screening Cc1ccc(C(=O)OCC(=O)Nc2sc3c(c2C#N)CCCC3)cc1NC(=O)c1ccco1 returned Kir21 inh 0, KCNQ1 pot 19*, KCNK9 block inactive, KCNK3 block inactive, KCNQ1 inh inactive and hERG rescue -4.
`Cc1ccc(CNC(=O)CCS(=O)(=O)c2cccc3nsnc23)cc1` gave Kir21 inh 0, KCNQ1 pot inactive, KCNK9 block inactive, KCNK3 block inactive, KCNQ1 inh inactive and hERG rescue 4.9*.
`CCCC(C(=O)Nc1cccc(S(=O)(=O)N2CCCC2)c1)c1ccccc1` (centres undefined) gave Kir21 inh -0.45, KCNQ1 pot inactive, KCNK9 block -7.4*, KCNK3 block inactive, KCNQ1 inh inactive and hERG rescue -11.
For O=c1[nH]c(/C=C/c2ccc(Cl)cc2Cl)c([N+](=O)[O-])c(=O)[nH]1 the results were Kir21 inh -0.24, KCNQ1 pot inactive, KCNK9 block inactive, KCNK3 block inactive, KCNQ1 inh inactive and hERG rescue -11.
O=C(COC(=O)c1ccc(S(=O)(=O)N2CCCCC2)cc1)NCc1ccc(F)cc1 was read as KCNK3 block inactive.
Screening COc1ccc(Cl)cc1C(=O)N(Cc1nc(-c2cccc(C)c2)no1)C(C)C returned Kir21 inh -1.3, KCNQ1 pot inactive, KCNK9 block inactive, KCNK3 block inactive, KCNQ1 inh inactive and hERG rescue -11.
`Cn1c(=O)cc(C(=O)N/N=C/c2ccc(F)cc2)[nH]c1=O` gave Kir21 inh 0.36, KCNQ1 pot inactive, KCNK9 block inactive, KCNK3 block inactive, KCNQ1 inh inactive and hERG rescue -12.
Screening O=C(CN1CCC(C(O)(c2ccccc2)c2ccccc2)CC1)Nc1cc(Cl)ccc1Cl returned Kir21 inh 0, KCNQ1 pot inactive, KCNK9 block inactive, KCNK3 block inactive, KCNQ1 inh inactive and hERG rescue -7.
Screening O=C(NC1CC1)C1CCN(C2CCN(C(=O)/C=C/c3ccc(F)cc3)CC2)CC1 returned Kir21 inh 1.9, KCNQ1 pot inactive, KCNK9 block inactive, KCNK3 block inactive, KCNQ1 inh inactive and hERG rescue -8.
Screening O=C(CC1C(=O)NCCN1C(=O)c1ccccc1)Nc1cc(Cl)ccc1Cl (centres undefined) returned Kir21 inh -0.9, KCNQ1 pot inactive, KCNK9 block inactive, KCNK3 block inactive, KCNQ1 inh inactive and hERG rescue -8.
For COc1ccccc1OC(=O)Nc1ccc(Cl)cc1 the results were Kir21 inh 1.2, KCNQ1 pot inactive, KCNK9 block inactive, KCNK3 block inactive, KCNQ1 inh 6* and hERG rescue -10.
Screening O=C(CN(C(=O)c1csnn1)c1cccc(C(F)(F)F)c1)NCCc1ccccc1 returned Kir21 inh 0.31, KCNQ1 pot inactive, KCNK9 block inactive, KCNK3 block inactive, KCNQ1 inh inactive and hERG rescue -6.
For CCCCN(CCCC)c1nc(OC)nc(-n2nnc(C(C)=O)c2C)n1 the results were Kir21 inh -0.01, KCNQ1 pot inactive, KCNK9 block -6.6*, KCNK3 block inactive, KCNQ1 inh inactive and hERG rescue -16.
`CCN(C(=O)c1cccc(S(=O)(=O)N2CCCCC2)c1)C1CCS(=O)(=O)C1` (centres undefined) gave Kir21 inh -2.4, KCNQ1 pot inactive, KCNK9 block inactive, KCNK3 block inactive, KCNQ1 inh inactive and hERG rescue -4.
`O=C(COc1ccc(C(=O)c2ccccc2)cc1)Nc1cccnc1` gave Kir21 inh 0.53, KCNQ1 pot inactive, KCNK9 block inactive, KCNK3 block inactive, KCNQ1 inh inactive and hERG rescue 16*.
CC(C(=O)N1c2ccccc2CCc2ccccc21)n1nnc(-c2ccc(N(C)C)cc2)n1 (centres undefined) was read as Kir21 inh 2.1, KCNQ1 pot inactive, KCNK9 block inactive, KCNK3 block inactive, KCNQ1 inh inactive and hERG rescue -2.
CCN(CC)CCN(C(=O)c1ccc2c(c1)CCCC2)c1nc2ccc(OC)cc2s1 was read as Kir21 inh -0.66, KCNQ1 pot inactive, KCNK9 block inactive, KCNK3 block inactive, KCNQ1 inh 12* and hERG rescue -29.
For CCCOC(=O)c1ccc(NC(=O)c2ccccc2OC)cc1 the results were Kir21 inh 2.5, KCNQ1 pot inactive, KCNK9 block -7.5*, KCNK3 block inactive, KCNQ1 inh inactive and hERG rescue -12.
For O=C(Cn1ncc2c(=O)oc3ccccc3c21)N1CCN(C(=O)c2ccco2)CC1 the results were Kir21 inh 1.2, KCNQ1 pot 8*, KCNK9 block inactive, KCNK3 block inactive, KCNQ1 inh inactive and hERG rescue -12.
Screening OC(CSc1ccccc1Cl)CN1CCN(c2ccc(F)cc2)CC1 (centres undefined) returned Kir21 inh -1.5, KCNQ1 pot inactive, KCNK9 block inactive, KCNK3 block inactive, KCNQ1 inh inactive and hERG rescue -17.
`CC(=O)Oc1ccc(C(=O)Nc2cccc(C(=O)c3ccc(C)c(C)c3)c2)cc1` gave Kir21 inh -2, KCNQ1 pot inactive, KCNK9 block inactive, KCNK3 block inactive, KCNQ1 inh 6* and hERG rescue -7.
Screening C=CCn1c(C)cc(-c2csc(NC)n2)c1C returned KCNK3 block inactive.
Screening O=C(CN1CCOCC1)Nc1ccc(Cl)c(Cl)c1 returned Kir21 inh 1.2, KCNQ1 pot inactive, KCNK9 block inactive, KCNK3 block inactive, KCNQ1 inh inactive and hERG rescue 5.9*.

Bioassay records deposited in PubChem BioAssay by Johns Hopkins Ion Channel Center.
